Reference: PubChem BioAssay AID602269 (Broad Institute, 2012)
Records with an inconclusive call do not appear. Calls of active or inactive are those of the source.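 The calls were made as follows: active = active in every separate test run, each with half-maximal potency at or below twice its top valid dose; inconclusive = test runs disagree, or a flat partial drop, or poor fit; inactive = inactive in every test run, including signal rising instead.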

Key:
[1] = GFP reporter loss versus dox-driven RFP – NIH3T3 R4-3T3 cells, dry powder, dose response (AID 602269); conditions: R4-3T3 NIH3T3 HSF-1 GFP / Tet-On RFP fluorescence, 48 h; at 26 µM (top of the series)
Outline: (§1)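 Technique: bottom-read fluorescence, GFP ex 485/em 535 nm, RFP ex 550/em 595 nm / Test system: engineered NIH3T3 cells, HSF-1 GFP plus doxycycline-inducible RFP / Control set: Didemnin B 400 nM as positive control / Times: 2 h 42 °C shock, then 48 h 37 °C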

[2] = test system: R4-3T3 NIH3T3 HSF-1 GFP / Tet-On RFP fluorescence, 48 h; assay: as above
Outline: as §1

SMILES | activity change, negative = inhibition [1] | AC50 [2] [µM]
CCc1ccc(NC(=O)C2C3CCC(O3)C2C(=O)O)cc1 (stereo unspecified) | -14.3% (inactive) | –
CC1=NNC(=O)/C1=C\c1cn(-c2ccccc2)nc1-c1ccc(Cl)cc1 | – | 1.27
CC(C)(C)C(=O)NC(=S)NNC(=O)c1sc2ccccc2c1Cl | – | 4.55
O=C(CCl)N1CCCC1c1ccc2c(c1)OCCO2 (stereo unspecified) | – | 1.18
Oc1ccc(Br)cc1/C=N/Nc1ccccn1 | – | 0.994
O=C1C=C(NCCN2CCOCC2)C(=O)c2cnccc21 | – | 2.28
